In ChEMBL document CHEMBL4052824, “Interfering with HuR-RNA Interaction: Design, Synthesis and Biological Characterization of Tanshinone Mimics as Novel, Effective HuR Inhibitors” (J Med Chem, 2018):
Active and inactive are the calls of the source. The rule behind the calls is not given here.

Assays:
[1] = biological target: T1, ELAV-like protein 1 (Homo sapiens, UniProt Q15717); test: Change in HuR localization from nucleus to cytoplasm in human MCF7 cells at 1 uM after 3 hrs by DAPI staining-based immunofluorescence method; assay type: cell-based
T1 sequence (Q15717 whole entry): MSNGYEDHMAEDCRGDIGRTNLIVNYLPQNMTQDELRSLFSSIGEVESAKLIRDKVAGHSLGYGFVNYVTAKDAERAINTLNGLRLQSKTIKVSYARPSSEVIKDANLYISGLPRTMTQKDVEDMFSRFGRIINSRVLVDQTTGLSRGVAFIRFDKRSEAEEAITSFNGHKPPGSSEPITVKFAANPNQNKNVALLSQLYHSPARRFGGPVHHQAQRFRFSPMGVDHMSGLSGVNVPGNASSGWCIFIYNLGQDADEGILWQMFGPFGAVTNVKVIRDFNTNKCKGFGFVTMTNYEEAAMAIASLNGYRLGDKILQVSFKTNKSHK
Summary of the method: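 MCF7 cells, 8.000/well, treated 3 h alongside DMSO control, then fixed in 3.7% PFA for 15 min at RT. Permeabilised 10 min (200 mM sucrose, 0.2% Triton X-100) and blocked 15 min in 2% BSA. Stained with anti-HuR (1:250), Alexa 594 secondary (1:500) and DAPI (1.5 μg/mL). Imaged at 40×, 13 fields/well. Read-out: nuclear/cytoplasmic HuR ratio, mean of single cells per well.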

[2] = tested on: PANC-1; test: Cytotoxicity against human PANC1 cells assessed as decrease in cell viability after 72 hrs by OZBlue assay; settings: PANC-1, 72 h
[3] = tested on: MDA-MB-231; test: Cytotoxicity against human MDA-MB-231 cells assessed as decrease in cell viability after 72 hrs by OZBlue assay; settings: MDA-MB-231, 72 h
[4] = tested on: MCF7; test: Cytotoxicity against human MCF7 cells assessed as decrease in cell viability after 72 hrs by OZBlue assay; settings: MCF7, 72 h
[5] = biological target: T1, ELAV-like protein 1; test: Binding affinity to human full length recombinant His-tagged HuR expressed in Escherichia coli […] assessed as inhibition of interaction with single-strand Bi-AU RNA probe by AlphaScreen assay
[6] = biological target: T1, ELAV-like protein 1; test: Binding affinity to human full length recombinant HuR expressed in Escherichia coli […] assessed as inhibition of interaction with 5'-DY681-labeled AU-rich RNA probe at 5 uM after 30 mins by REMSA
Summary of the method: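 Non-denaturing, non-cross-linked REMSA: full-length recombinant His-tagged HuR (E. coli-expressed) in at least 10-fold excess incubated 30 min with 75 fmol 5′-DY681-labeled AU-rich RNA probe plus DMSO or compound at 5 μM; reduction of shifted probe band scored qualitatively.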

[7] = tested on: MDA-MB-231; test: Antimigratory activity in human MDA-MB-231 cells at 5 to 20 uM after 24 to 48 hrs by scratch assay; assay type: functional, cell-based
Summary of the method: (§1)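 Scratch assay: monolayers in DMEM with 10% FBS wounded with a pipette tip, then treated with DMSO or compound; the same field imaged at 0, 24 and 48 h at 5× magnification and residual open wound area measured. Student t test.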

[8] = Binding affinity to 5'-DY681-labeled AU-rich RNA probe (unknown origin) at 5 uM after 30 mins by REMSA
Summary of the method: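 Non-denaturing, non-cross-linked gel-shift assay: 75 fmol of 5′-DY681-labeled AU-rich RNA probe incubated 30 min with compound at 5 μM, with DMSO as control. The probe was read by its fluorescent label to detect a shift or loss of the free RNA band.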

[9] = tested on: MCF7; test: Downregulation of HPRT1 mRNA expression in human MCF7 cells at 5 uM after 6 hrs by qRT-PCR method; assay type: functional, cell-based
Summary of the method: (§2)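 MCF7 cells treated with 5 μM compound or DMSO for 6 h. Total RNA extracted, transcript levels measured by qRT-PCR and normalized to RNA18s. Biological triplicate, mean ± SD, t test versus control.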

[10] = tested on: PANC-1; test: Antimigratory activity in human PANC1 cells at 5 to 20 uM after 24 to 48 hrs by scratch assay; assay type: functional, cell-based; summary of the method: as §1
[11] = Binding affinity to TNF AU-rich elements (unknown origin) at 10 uM by CD spectroscopic method
Summary of the method: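 Circular dichroism of TNF-ARE RNA (10 μM final) with compound (10 μM) in 10 mM sodium phosphate, pH 7.3. Spectra were recorded at 240–350 nm and 100 nm/min. The spectrum of compound alone (10 μM) in the same buffer was subtracted, and Δε was plotted to judge any change in RNA conformation.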

[12] = tested on: MCF7; test: Downregulation of RPLP0 mRNA expression in human MCF7 cells at 5 uM after 6 hrs by qRT-PCR method; assay type: functional, cell-based; summary of the method: as §2

Row | SMILES | IC50 [2] | IC50 [3] | IC50 [4] | Ki [5] | further results
1 | Cc1cccc2c3c(ccc12)C1=C(C(=O)C3=O)[C@@H](C)CO1 [DIHYDROTANSHINONE I] | 2.91 µM | 8.99 µM | 3.73 µM | 0.05 µM | Activity [1]: inactive
2 | COc1ccc(SC2=CC(=O)C(=O)c3c(-c4ccccc4)cn(S(=O)(=O)c4ccccc4)c32)cc1 | 13.6 µM | 14.3 µM | 23.5 µM | – | –
3 | COc1ccc(-c2cn(S(=O)(=O)c3ccccc3)c3c2C(=O)C(=O)C=C3)cc1 | – | – | – | > 0.2 µM | –
4 | COc1cccc(-c2cn(S(=O)(=O)c3ccccc3)c3c2C(=O)C(=O)C=C3)c1 | – | – | – | > 0.2 µM | –
5 | O=C1C=C(c2ccc([N+](=O)[O-])cc2)c2c(c(-c3ccccc3)cn2S(=O)(=O)c2ccccc2)C1=O | – | – | – | > 0.1 µM | –
6 | O=C1C(=O)c2c(-c3ccccc3)cn(S(=O)(=O)c3ccccc3)c2C2=C1C1C=CC2CC1 (stereo unspecified) | – | – | – | > 0.3 µM | –
7 | O=C1C=Cc2c(c(-c3ccccc3)cn2S(=O)(=O)c2ccc([N+](=O)[O-])cc2)C1=O | – | – | – | – | inhibition [6]: Active
8 | O=C1C=Cc2c(c(-c3ccccc3)cn2S(=O)(=O)c2cccc([N+](=O)[O-])c2)C1=O | – | – | – | > 0.1 µM | –
9 | O=C(O)Cc1ccc(SC2=CC(=O)C(=O)c3c(-c4ccccc4)cn(S(=O)(=O)c4ccccc4)c32)cc1 | – | – | – | – | inhibition [6]: Active
10 | O=C1C=Cc2c(c(-c3ccccc3)cn2S(=O)(=O)c2cccc(F)c2)C1=O | – | – | – | > 0.1 µM | –
11 | O=C1C=C(c2ccccc2)c2c(c(-c3ccccc3)cn2S(=O)(=O)c2ccccc2)C1=O | – | – | – | > 0.1 µM | –
12 | O=C1C=C(Sc2ccccc2)c2c(c(-c3ccccc3)cn2S(=O)(=O)c2ccccc2)C1=O | 24.9 µM | 23.8 µM | 28.7 µM | – | inhibition [6]: Active
13 | CC1=CC(=O)C(=O)c2c(-c3ccccc3)cn(S(=O)(=O)c3ccccc3)c21 | – | – | – | > 0.2 µM | –
14 | Cc1ccccc1-c1cn(S(=O)(=O)c2ccccc2)c2c1C(=O)C(=O)C=C2 | 25.9 µM | 47.2 µM | 58.5 µM | – | inhibition [6]: Active
15 | CN(C)c1ccc(-c2cn(S(=O)(=O)c3ccccc3)c3c2C(=O)C(=O)C=C3)cc1 | – | – | – | > 0.1 µM | –
16 | O=C1C=Cc2c(c(-c3ccccc3)cn2S(=O)(=O)c2ccccc2)C1=O | 26.5 µM | 24.2 µM | 32.7 µM | – | Activity [7]: Active; Activity [8]: inactive; Activity [9]: inactive; Activity [10]: Active; Activity [11]: inactive; Activity [12]: inactive
